Assay results published in ChEMBL document CHEMBL3399948, “Discovery of 7-azaindole derivatives as potent Orai inhibitors showing efficacy in a preclinical model of asthma” (Bioorg Med Chem Lett, 2015).
One block for each compound: values may come before it.

Tests used:
[1] = Inhibition of Orai-mediated calcium entry in human Jurkat E6-1 cells after 1 hr by FLIPR assay; type: cell-based
[2] = Inhibition of Orai channel in phytohemagglutinin-stimulated human Jurkat E6-1 cells assessed as NFAT-induced transcription measured as IL-2 level after 20 hrs by ELISA; type: cell-based
[3] = Solubility of the compound in water; type: physicochemical
[4] = biological target: Calcium release-activated calcium channel protein 1 (Homo sapiens, UniProt Q96D31); assay: Inhibition of human Orai1/STIM1 expressed in HEK293 cells assessed as inhibition of channel-mediated calcium current by electrophysiology assay in presence of 10 mM EGTA; type: cell-based
Procedure, shortened: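 Automated whole-cell patch clamp on HEK293 cells stably expressing human STIM1/Orai1. I_CRAC activated by passive store depletion with 10 mM EGTA in the internal solution. Holding potential 0 mV; 100 ms voltage ramps applied every 3 s. IC50 from normalized inhibition, at least 3 cells per concentration; values are mean ± SD of two or more determinations.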

LAD2 = assay: Inhibition of degranulation in human LAD2 cells assessed as inhibition of IgE-induced beta-hexosaminidase release preincubated for 30 mins by p-nitrophenyl-N-acetyl-D-glucosamide-based spectrophotometric assay; type: functional, cell-based
Procedure, shortened: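 Human LAD2 mast cells sensitized overnight with 100 ng/mL biotin-IgE in SCF-containing medium. Supernatant β-hexosaminidase measured with p-nitrophenyl-N-acetyl-glucosamide (pH 4.5, 90 min, 37 °C), stopped with glycine pH 10, absorbance read at 405 nm.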

Blood = assay: Inhibition of IL2 secretion in rat whole blood after 24 hrs by Rat IL-2 DuoSet assay; type: functional, tissue-based
Procedure, shortened: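 Rat whole blood diluted 1:4 in RPMI and stimulated with concanavalin A (62.5 µg/mL) in the presence of increasing compound concentrations for 24 h. Supernatant IL-2 quantified by rat IL-2 ELISA against a standard curve; IC50 derived.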

CHO = assay: Cytotoxicity against CHO cells; type: cell-based; conditions: Cricetulus griseus
[5] = Drug metabolism in rat liver microsomes at 5 uM after 30 mins in presence of NADPH; type: ADME; conditions: read-out: Drug metabolism
Procedure, shortened: (§1)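 Rat or human hepatic microsomes (1 mg/mL protein) incubated with 5 µM compound plus NADPH for 30 min at 37 °C; result given as percent metabolized.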

[6] = Drug metabolism in human liver microsomes at 5 uM after 30 mins in presence of NADPH; type: ADME; conditions: read-out: Drug metabolism; procedure, shortened: as §1
[7] = Passive permeability of the compound at 20 uM by PAMPA; type: ADME; conditions: read-out: permeability
[8] = Terminal half life in Wistar rat at 1 mg/kg, iv; type: ADME, organism-based; parameters: dose 1 mg/kg, route intravenous; conditions: in vivo, read-out: beta t1/2 (converted)
[9] = AUC (0 to 24 hrs) in Wistar rat at 1 mg/kg, iv; type: ADME, organism-based; parameters: time < 24 hr, dose 1 mg/kg, route intravenous; conditions: plasma
[10] = Clearance in Wistar rat at 1 mg/kg, iv; type: ADME, organism-based; parameters: dose 1 mg/kg, route intravenous; conditions: in vivo
[11] = Volume of distribution at steady state in Wistar rat at 1 mg/kg, iv; type: ADME, organism-based; parameters: dose 1 mg/kg, route intravenous; conditions: in vivo, read-out: Vdss
[12] = Cmax in Wistar rat at 10 mg/kg, po; type: ADME, organism-based; parameters: dose 10 mg/kg, route oral; conditions: in vivo
[13] = AUC (0 to 24 hrs) in Wistar rat at 10 mg/kg, po; type: ADME, organism-based; parameters: time < 24 hr, dose 10 mg/kg, route oral; conditions: plasma
[14] = Oral bioavailability in Wistar rat at 10 mg/kg; type: ADME, organism-based; conditions: in vivo
Rattus norvegicus [15] = assay: (§2) Antiinflammatory activity against ovalbumin-induced model of allergic inflammation in brown Norway rat assessed as inhibition of eosinophil infiltration in bronchoalveolar lavage fluid at 3 mg/kg, po bid 1 hr before and 6.5 hrs post ovalbumin challenge measured 24 hrs post challenge relative to vehicle-treated control; type: functional; conditions: Lung
Procedure, shortened: (§3)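 Brown Norway rats (200-250 g) sensitized i.p. with OVA/Alum on days 0, 14 and 21, then challenged with OVA aerosol on day 28. Oral dosing at 3, 10 or 30 mg/kg bid, 1 h before and 6.5 h after challenge. Vehicle: TPGS 11.7%, PEG-400 40%, propylene glycol 15%, water 33.3%. Eight rats per group. BALF eosinophils counted 24 h post-challenge; inhibition expressed versus vehicle. Dexamethasone served as positive control. Plasma levels measured by UPLC-MS.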

Rattus norvegicus [16] = assay: as §2, with “10” for “3”; type: functional; conditions: Lung; procedure, shortened: as §3
Rattus norvegicus [17] = assay: as §2, with “30” for “3”; type: functional; conditions: Lung; procedure, shortened: as §3
Rattus norvegicus [18] = assay: as §2, with “compound administered orally” for “at 3 mg/kg, po”; type: functional, organism-based; conditions: Lung; procedure, shortened: as §3
Rattus norvegicus [19] = assay: as §2, with “against po dosed” for “against”, “plasma level >3-fold above IC50 for rat IL-2 inhibition compound administered” for “3 mg/kg, po”; type: functional; procedure, shortened: as §3
[20] = Lipophilicity, log D of the compound at pH 7.4; type: physicochemical; conditions: buffer
[21] = Plasma protein binding in Wistar rat; type: ADME, cell-free; conditions: read-out: PPB
Rattus norvegicus [22] = assay: as §2, with “1” for “3”; type: functional; conditions: Lung

Chain of Calcium release-activated calcium channel protein 1 (Q96D31 whole entry): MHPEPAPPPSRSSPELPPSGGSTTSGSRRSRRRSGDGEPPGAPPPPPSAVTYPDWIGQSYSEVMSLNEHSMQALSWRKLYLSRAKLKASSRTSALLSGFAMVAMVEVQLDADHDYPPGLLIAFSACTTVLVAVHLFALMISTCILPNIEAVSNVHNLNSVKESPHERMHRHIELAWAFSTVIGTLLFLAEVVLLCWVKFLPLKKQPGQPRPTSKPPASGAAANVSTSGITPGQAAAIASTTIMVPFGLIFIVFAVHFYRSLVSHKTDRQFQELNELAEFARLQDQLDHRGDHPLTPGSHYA

SMILES: Cc1cc(S(=O)(=O)N(C)C)ccc1-c1cnc2[nH]c(-c3c(F)cccc3Cl)cc2c1
- IC50 [1]: 550 nM
- IC50 [2]: 119 nM

SMILES: Cc1cc(S(C)(=O)=O)ccc1-c1cnc2[nH]c(-c3c(F)cccc3Cl)cc2c1
- IC50 [1]: 280 nM
- IC50 [2]: 290 nM

SMILES: Fc1cccc(Cl)c1-c1cc2cc(-c3cc4c(cc3Cl)OC(F)(F)O4)cnc2[nH]1
- IC50 [1]: 120 nM
- IC50 [2]: 56 nM
- solubility [3]: < 1 µg/mL

SMILES: CNS(=O)(=O)c1ccc(-c2cnc3[nH]c(-c4c(F)cccc4Cl)cc3c2)c(C)c1
- IC50 [1]: 155 nM
- IC50 [2]: 180 nM

SMILES: Cc1cc(C(F)(F)F)ncc1-c1cnc2[nH]c(-c3c(F)cccc3Cl)cc2c1
- IC50 [1]: 129 nM
- IC50 [2]: 120 nM

SMILES: Cc1nnsc1C(=O)Nc1ccc(-n2nc(C(F)(F)F)cc2C(F)(F)F)cc1
- logD [20]: 4.4
- IC50 [1]: 75 nM
- IC50 [2]: 10 nM

SMILES: CNCc1ccc(-c2cnc3[nH]c(-c4c(F)cccc4Cl)cc3c2)c(C)c1
- IC50 [1]: 10000 nM

SMILES: Cc1cc(=O)n(C)cc1-c1cnc2[nH]c(-c3c(F)cccc3Cl)cc2c1
- IC50 [1]: > 10000 nM

SMILES: COc1cc(C)c(-c2cnc3[nH]c(-c4c(F)cccc4Cl)cc3c2)cn1
- IC50 [1]: 71 nM
- IC50 [2]: 40 nM
- IC50 [4]: 104 nM
- IC50 (LAD2): 443 nM
- IC50 (Blood): 1300 nM
- IC50 (CHO): > 100000 nM
- metabolised at 0.5 h, 5 µM [5]: 10%
- metabolised at 0.5 h, 5 µM [6]: 15%
- Papp at 20 µM [7]: 0.1 ×10⁻⁶ cm/s
- half-life [8]: 2.1 h
- AUC(0-t) at 24 h [9]: 596 ng·h/mL
- clearance [10]: 24 mL/min/kg
- Vd [11]: 4.2 L/kg
- Cmax [12]: 153 ng/mL
- AUC(0-t) at 24 h [13]: 2180 ng·h/mL
- bioavailability [14]: 37%
- solubility [3]: < 5 µg/mL

SMILES: Cn1nc(C(F)(F)F)cc1-c1cnc2[nH]c(Cc3ccccc3)cc2c1
- IC50 [1]: 1400 nM
- IC50 [2]: 3000 nM

SMILES: C[C@@H]1C[C@H]2[C@@H]3CCC4=CC(=O)C=C[C@]4(C)[C@@]3(F)[C@@H](O)C[C@]2(C)[C@@]1(O)C(=O)CO [DEXAMETHASONE]
- inhibition in vivo at 1 mg/kg (Rattus norvegicus [22]): 100%

SMILES: COc1ccc(OC)c(-c2ccc(NC(=O)c3ccncc3F)cc2)c1
- logD [20]: 3.5
- IC50 [1]: 82 nM
- IC50 [2]: 10 nM

SMILES: Cn1nc(C(F)(F)F)cc1-c1cnc2[nH]c(C3CCCCC3)cc2c1
- IC50 [1]: 310 nM
- IC50 [2]: 183 nM

Continued, in another order:

- IC50 [1]: 160 nM
- IC50 [2]: 260 nM
SMILES: Cn1nc(C(F)(F)F)cc1-c1cnc2[nH]c(-c3ccccc3Cl)cc2c1

- IC50 [1]: 10000 nM
SMILES: COc1ncc(-c2cnc3[nH]c(-c4c(F)cccc4Cl)cc3c2)c(C)n1

- IC50 [1]: 150 nM
- IC50 [2]: 68 nM
- IC50 [4]: 440 nM
- IC50 (LAD2): 630 nM
- IC50 (Blood): 740 nM
- metabolised at 0.5 h, 5 µM [5]: 10%
- metabolised at 0.5 h, 5 µM [6]: < 5%
- Papp at 20 µM [7]: 0.66 ×10⁻⁶ cm/s
- half-life [8]: 8 h
- AUC(0-t) at 24 h [9]: 1820 ng·h/mL
- clearance [10]: 8 mL/min/kg
- Vd [11]: 5 L/kg
- Cmax [12]: 807 ng/mL
- AUC(0-t) at 24 h [13]: 11200 ng·h/mL
- bioavailability [14]: 62%
- solubility [3]: < 5 µg/mL
SMILES: COc1cc(OC)c(-c2cnc3[nH]c(-c4c(F)cccc4Cl)cc3c2)cn1
- IC50 (CHO): > 100000 nM
- inhibition in vivo at 3 mg/kg (Rattus norvegicus [15]): 9%
- inhibition in vivo at 10 mg/kg (Rattus norvegicus [16]): 68%
- inhibition in vivo at 30 mg/kg (Rattus norvegicus [17]): 75%
- inhibition (Rattus norvegicus [18]): Dose-dependent effect
- inhibition (INH) (Rattus norvegicus [19]): 70%

- IC50 [1]: 10000 nM
SMILES: Cc1cc(S(=O)(=O)N2CCOCC2)ccc1-c1cnc2[nH]c(-c3c(F)cccc3Cl)cc2c1

- IC50 [1]: > 10000 nM
SMILES: Cn1nc(C(F)(F)F)cc1-c1cnc2[nH]c(C3CCOCC3)cc2c1

- IC50 [1]: 66 nM
- IC50 [2]: 23 nM
- IC50 [4]: < 100 nM
- IC50 (LAD2): 372 nM
- IC50 (Blood): 500 nM
- metabolised at 0.5 h, 5 µM [5]: < 5%
- metabolised at 0.5 h, 5 µM [6]: < 5%
- Papp at 20 µM [7]: < 0.05 ×10⁻⁶ cm/s
- solubility [3]: < 5 µg/mL
- fraction unbound [21]: < 0.001
SMILES: Cn1nc(C(F)(F)F)cc1-c1cnc2[nH]c(-c3c(F)cccc3Cl)cc2c1
- IC50 (CHO): > 100000 nM

- IC50 [1]: 140 nM
- IC50 [2]: 73 nM
SMILES: Cn1nc(C(F)(F)F)cc1-c1cnc2[nH]c(-c3c(F)cccc3F)cc2c1

- IC50 [1]: 260 nM
- IC50 [2]: 270 nM
SMILES: Cn1nc(C(F)(F)F)cc1-c1cnc2[nH]c(C3CCCC3)cc2c1

- IC50 [1]: 88 nM
- IC50 [2]: 117 nM
- solubility [3]: < 1 µg/mL
SMILES: Cc1nc2cc(-c3cnc4[nH]c(-c5c(F)cccc5Cl)cc4c3)c(Cl)cc2o1

- IC50 [1]: 64 nM
- IC50 [2]: 150 nM
SMILES: Cc1cc(OC(F)F)ncc1-c1cnc2[nH]c(-c3c(F)cccc3Cl)cc2c1

- IC50 [1]: > 10000 nM
SMILES: Cc1cc(=O)[nH]cc1-c1cnc2[nH]c(-c3c(F)cccc3Cl)cc2c1
